Some results are limits rather than exact numbers.

The values below come from ChEMBL document CHEMBL1138195, “Highly chiral muscarinic ligands: the discovery of (2S,2'R,3'S,5'R)-1-methyl-2-(2-methyl-1,3-oxathiolan-5-yl)pyrrolidine 3-sulfoxide methyl iodide, a potent, functionally selective, M2 partial agonist” (J Med Chem, 2006).

Assay [1] deals with T1, Muscarinic acetylcholine receptor M5 (Homo sapiens, UniProt P08912).
T1 sequence (P08912 whole entry): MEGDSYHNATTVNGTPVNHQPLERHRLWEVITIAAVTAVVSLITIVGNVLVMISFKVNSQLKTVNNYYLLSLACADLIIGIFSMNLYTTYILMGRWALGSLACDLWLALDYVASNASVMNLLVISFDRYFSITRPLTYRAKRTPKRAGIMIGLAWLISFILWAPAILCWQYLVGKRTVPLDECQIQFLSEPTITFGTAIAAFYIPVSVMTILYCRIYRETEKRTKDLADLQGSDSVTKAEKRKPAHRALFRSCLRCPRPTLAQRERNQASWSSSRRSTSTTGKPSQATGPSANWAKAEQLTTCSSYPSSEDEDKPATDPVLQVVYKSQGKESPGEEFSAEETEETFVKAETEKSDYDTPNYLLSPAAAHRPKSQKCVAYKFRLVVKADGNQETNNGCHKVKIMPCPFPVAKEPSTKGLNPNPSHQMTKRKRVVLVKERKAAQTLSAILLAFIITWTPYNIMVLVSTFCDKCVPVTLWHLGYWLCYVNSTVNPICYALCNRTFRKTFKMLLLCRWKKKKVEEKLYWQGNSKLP
The assay is described as follows: Binding affinity to cloned human muscarinic M5 receptor expressed in CHO cells. It counts as cell-based. A digest of the protocol: (§1)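 Membranes from CHO cells stably expressing human hm2, hm4 or hm5 receptors, at 70, 50 and 25 µg/mL protein respectively. 0.2 nM [3H]NMS displaced by unlabelled ligand for 120 min at room temperature, in 25 mM sodium phosphate with 5 mM MgCl2, pH 7.4. Rapid filtration, then scintillation counting. Mean of at least three experiments.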

For assay [2], the target named is T2, Muscarinic acetylcholine receptor M1 (Homo sapiens, UniProt P11229).
T2 sequence (P11229 whole entry): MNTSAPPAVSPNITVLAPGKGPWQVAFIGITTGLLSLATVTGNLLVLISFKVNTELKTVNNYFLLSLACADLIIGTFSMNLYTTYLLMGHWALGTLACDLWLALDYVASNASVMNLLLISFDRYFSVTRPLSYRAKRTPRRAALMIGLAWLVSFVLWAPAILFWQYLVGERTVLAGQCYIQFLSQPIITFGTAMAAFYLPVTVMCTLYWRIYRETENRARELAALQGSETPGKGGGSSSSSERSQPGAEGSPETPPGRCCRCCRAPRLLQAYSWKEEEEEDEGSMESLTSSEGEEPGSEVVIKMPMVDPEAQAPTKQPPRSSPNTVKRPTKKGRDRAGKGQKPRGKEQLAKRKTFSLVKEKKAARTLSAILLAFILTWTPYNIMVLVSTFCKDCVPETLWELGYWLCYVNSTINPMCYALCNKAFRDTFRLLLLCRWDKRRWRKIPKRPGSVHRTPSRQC
The assay is described as follows: Binding affinity to cloned human muscarinic M1 receptor expressed in CHO cells. It counts as cell-based. Conditions: for Log Ki: cho.

The target of assay [3] is T3, Muscarinic acetylcholine receptor M2 (Homo sapiens, UniProt P08172).
T3 sequence (P08172 whole entry): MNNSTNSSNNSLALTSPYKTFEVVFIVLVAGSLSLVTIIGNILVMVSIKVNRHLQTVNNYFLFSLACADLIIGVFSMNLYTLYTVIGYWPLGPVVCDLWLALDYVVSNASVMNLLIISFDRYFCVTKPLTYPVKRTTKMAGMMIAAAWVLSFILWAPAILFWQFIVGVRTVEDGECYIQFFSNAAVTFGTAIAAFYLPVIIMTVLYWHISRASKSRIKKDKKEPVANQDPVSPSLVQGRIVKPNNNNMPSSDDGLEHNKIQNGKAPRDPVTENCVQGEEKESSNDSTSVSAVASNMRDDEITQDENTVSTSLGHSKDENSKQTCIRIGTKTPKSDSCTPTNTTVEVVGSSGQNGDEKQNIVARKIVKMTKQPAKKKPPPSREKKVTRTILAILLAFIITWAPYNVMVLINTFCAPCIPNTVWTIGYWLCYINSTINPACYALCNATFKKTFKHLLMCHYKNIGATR
In words: Binding affinity to cloned human muscarinic M2 receptor expressed in CHO cells. It counts as cell-based. A digest of the protocol: as §1

Assay [4] has as its target Muscarinic acetylcholine receptor M3 (Homo sapiens, UniProt P20309). In words: Binding affinity to cloned human muscarinic M3 receptor expressed in CHO cells. As to conditions: for Log Ki: cho. It counts as cell-based.
Assay [5] concerns the target T4, Muscarinic acetylcholine receptor M4 (Homo sapiens, UniProt P08173).
T4 sequence (P08173 whole entry): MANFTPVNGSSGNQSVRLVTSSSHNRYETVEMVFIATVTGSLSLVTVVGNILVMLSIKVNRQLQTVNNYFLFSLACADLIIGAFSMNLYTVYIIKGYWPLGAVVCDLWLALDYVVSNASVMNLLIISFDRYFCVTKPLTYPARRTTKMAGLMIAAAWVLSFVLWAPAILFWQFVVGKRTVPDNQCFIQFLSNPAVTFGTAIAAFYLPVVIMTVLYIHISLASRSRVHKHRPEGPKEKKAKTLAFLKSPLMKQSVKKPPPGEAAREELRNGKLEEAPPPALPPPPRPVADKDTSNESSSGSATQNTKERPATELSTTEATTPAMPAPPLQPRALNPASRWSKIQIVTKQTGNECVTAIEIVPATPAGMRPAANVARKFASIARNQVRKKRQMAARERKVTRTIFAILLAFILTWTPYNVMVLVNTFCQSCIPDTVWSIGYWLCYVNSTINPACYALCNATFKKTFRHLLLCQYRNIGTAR
In words: Binding affinity to cloned human muscarinic M4 receptor expressed in CHO cells. As to conditions: for Log Ki: cho. The assay is classed as cell-based. The method, boiled down:
as §1

In assay [6] the target is T5, Muscarinic acetylcholine receptor M1 (Homo sapiens) (UniProt P11229).
T5 sequence (whole entry): T2 sequence (P11229 whole entry)
The assay is described as follows: Antagonist affinity at muscarinic M1 receptor in rabbit vas deferens. The assay is classed as functional, tissue-based. Conditions: Oryctolagus cuniculus, target entry is the homologue from another species. A digest of the protocol: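 Field-stimulated (0.1 ms, 2 Hz, 10-15 V), contractions recorded isometrically after 1 h equilibration. Cumulative dose-response curves against p-Cl-McN-A-343 reference. Antagonists incubated 60 min before the repeat curve. Reported as pD2 (-log ED50) with intrinsic activity, or as pKb.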

In assay [7] the target is T6, Muscarinic acetylcholine receptor M2 (Homo sapiens) (UniProt P08172).
T6 sequence (whole entry): T3 sequence (P08172 whole entry)
In words: Agonist potency at muscarinic M2 receptor in guinea pig atrium. The assay is classed as functional, tissue-based. As to conditions: Cavia porcellus; Cardiac atrium; target entry is the homologue from another species. The method, boiled down:
(§2)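 Guinea pig left atria in PSS at 30 °C, paced by square-wave pulses (1 ms, 1 Hz, 5-10 V). Inotropic force recorded isometrically after 2 h equilibration, with cumulative dose-response curves to arecaidine propargyl ester as reference. Antagonists incubated 60 min after a 30 min wash, then the curve was repeated. Values given as pD2 with intrinsic activity, or as pKb.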

The target of assay [8] is T6, Muscarinic acetylcholine receptor M2 (Homo sapiens). The assay is described as follows: Antagonist affinity at muscarinic M2 receptor in guinea pig atrium. It counts as functional, tissue-based. As to conditions: Cavia porcellus; Cardiac atrium; target entry is the homologue from another species. The method, boiled down:
as §2

Assay [9] concerns the target Muscarinic acetylcholine receptor M3 (Cavia porcellus) (UniProt Q8VH26). In words: Agonist potency at muscarinic M3 receptor in guinea pig ileum. It counts as functional, tissue-based. A digest of the protocol:
(§3)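 Isolated guinea pig tissue contractions, measured against arecaidine propargyl ester control curves. Agonists: cumulative dose-response curve after a 30 min wash, responses as % of the control maximum. Antagonists: 60 min incubation, then a new agonist curve. Parallel time-control tissues were run. Values expressed as pD2 (-log ED50) with intrinsic activity, or as pKb (-log Kb).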

The target is the same in assay [10]. In words: Antagonist affinity at muscarinic M3 receptor in guinea pig ileum. It counts as functional, tissue-based. The method, boiled down: as §3
Assay [11] has as its target T7, Muscarinic acetylcholine receptor M4 (Homo sapiens) (UniProt P08173).
T7 sequence (whole entry): T4 sequence (P08173 whole entry)
In words: Antagonist affinity at muscarinic M4 receptor in guinea pig lung strips. It counts as functional. As to conditions: Cavia porcellus, target entry is the homologue from another species. The method, boiled down:
as §3

Sequence of Muscarinic acetylcholine receptor M3 (P20309 whole entry): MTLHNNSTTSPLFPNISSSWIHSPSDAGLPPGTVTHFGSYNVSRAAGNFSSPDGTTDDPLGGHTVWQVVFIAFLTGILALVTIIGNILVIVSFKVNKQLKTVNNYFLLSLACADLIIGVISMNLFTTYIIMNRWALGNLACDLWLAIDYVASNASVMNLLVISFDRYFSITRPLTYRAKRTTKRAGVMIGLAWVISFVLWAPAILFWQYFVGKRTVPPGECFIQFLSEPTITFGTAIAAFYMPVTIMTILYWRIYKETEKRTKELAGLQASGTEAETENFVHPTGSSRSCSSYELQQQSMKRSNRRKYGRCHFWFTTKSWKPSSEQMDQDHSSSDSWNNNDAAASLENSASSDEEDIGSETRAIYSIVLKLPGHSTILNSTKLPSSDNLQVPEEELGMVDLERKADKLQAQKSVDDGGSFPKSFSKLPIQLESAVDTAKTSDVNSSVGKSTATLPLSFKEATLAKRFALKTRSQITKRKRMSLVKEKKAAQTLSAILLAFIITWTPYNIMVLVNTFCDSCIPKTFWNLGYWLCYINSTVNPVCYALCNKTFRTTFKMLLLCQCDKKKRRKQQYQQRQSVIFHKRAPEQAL
Sequence of Muscarinic acetylcholine receptor M3 (Cavia porcellus) (Q8VH26 1-587): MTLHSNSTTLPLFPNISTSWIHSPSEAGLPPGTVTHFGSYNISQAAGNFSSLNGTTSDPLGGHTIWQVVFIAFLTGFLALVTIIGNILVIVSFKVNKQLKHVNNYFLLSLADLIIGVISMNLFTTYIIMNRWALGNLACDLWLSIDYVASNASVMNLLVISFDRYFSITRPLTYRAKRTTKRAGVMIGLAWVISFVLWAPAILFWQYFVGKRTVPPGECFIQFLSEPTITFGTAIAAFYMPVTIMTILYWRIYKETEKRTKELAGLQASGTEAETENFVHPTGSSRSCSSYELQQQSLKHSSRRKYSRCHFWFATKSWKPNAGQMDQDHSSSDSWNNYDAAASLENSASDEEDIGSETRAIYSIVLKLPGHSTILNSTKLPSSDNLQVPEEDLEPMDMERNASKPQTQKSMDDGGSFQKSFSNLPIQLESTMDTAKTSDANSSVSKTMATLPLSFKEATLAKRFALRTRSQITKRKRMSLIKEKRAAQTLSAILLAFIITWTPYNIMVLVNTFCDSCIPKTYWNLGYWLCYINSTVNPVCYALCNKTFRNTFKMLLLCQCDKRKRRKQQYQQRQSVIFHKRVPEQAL

Turning to `C[C@H]1O[C@@H]([C@H]2CCCN2C)C[S@+]1[O-]`, the Ki in [1], in assay [2], in assay [3], in assay [4] and in [5] was above 100 µM in each case.

On to `C[C@H]1O[C@@H]([C@@H]2CCC[N+]2(C)C)C[S@@+]1[O-].[I-]` (stereo in doubt; (-)-8), for which the Ki in [1] and in assay [3] was above 100 µM in each case. Moreover, the “Log Ki” value in [2], in assay [4] and in assay [5] was below -4 each time.

Turning to `C[C@H]1O[C@@H]([C@@H]2CCC[N+]2(C)C)C[S@@+]1[O-]` (stereo in doubt; (-)-8), the negative logarithm of the Kb (pKb) in assay [6], in assay [8], in assay [10] and in assay [11] was below 5 in each case. In addition, the Activity in assay [7] and in assay [9] was 0 each time.

For `C[C@@H]1O[C@H]([C@@H]2CCCN2C)C[S@+]1[O-]`, the Ki is above 100 µM in assay [1]; above 100 µM in [2]; 89.1 µM in assay [3]; above 100 µM in assay [4]; above 100 µM in [5]. The pKb in assay [6], in assay [8], in assay [10] and in [11] was below 5 each time. Besides, the Activity in [7] and in assay [9] was 0 in each case.

With `C[C@H]1O[C@@H]([C@H]2CCCN2C)C[S@@+]1[O-]`, the Ki in assay [1], in assay [2], in assay [3], in assay [4] and in assay [5] was above 100 µM each time.

On to `C[C@@H]1O[C@H]([C@@H]2CCCN2C)C[S@@+]1[O-]`, for which the Ki in assay [1], in assay [2], in [3], in [4] and in [5] was above 100 µM throughout. Moreover, the pKb in [6], in assay [8], in assay [10] and in assay [11] was below 5 in each case. The Activity in assay [7] and in [9] was 0 throughout.

For `C[C@@H]1O[C@H]([C@H]2CCCN2C)C[S@@+]1[O-]`, the Ki in assay [1], in assay [2], in assay [3], in assay [4] and in assay [5] was above 100 µM each time.

For `C[C@@H]1O[C@H]([C@H]2CCCN2C)C[S@+]1[O-]`, the Ki in [1], in [2], in [3], in assay [4] and in assay [5] was above 100 µM throughout.

For the compound `C[C@H]1O[C@@H]([C@@H]2CCC[N+]2(C)C)C[S@@+]1[O-]` (stereo in doubt; (-)-6) [listing 1 of 2 here], the Ki in assay [1] was above 100 µM; in assay [2], above 100 µM; in assay [3], 28.8 µM; in assay [4], above 100 µM; in assay [5], above 100 µM.

As to `C[C@H]1O[C@@H]([C@@H]2CCC[N+]2(C)C)C[S@@+]1[O-].[I-]` (stereo in doubt; (+)-7), the values for the Ki in assay [1] and in assay [3] were 57.5 µM and 81.3 µM, respectively. Moreover, the “Log Ki” value in [2], in [4] and in assay [5] was below -4 throughout.

As to `C[C@@H]1O[C@H]([C@H]2CCC[N+]2(C)C)C[S@+]1[O-]`, the Ki in assay [1], in assay [2], in [3], in assay [4] and in assay [5] was above 100 µM in each case.

Take `C[C@H]1O[C@@H]([C@@H]2CCC[N+]2(C)C)C[S@@+]1[O-]` (stereo in doubt; (+)-7): the pKb in assay [6], in [8], in [10] and in assay [11] was below 5 each time. Moreover, the Activity in assay [7] and in [9] was 0 each time.

On to `C[C@H]1O[C@@H]([C@@H]2CCC[N+]2(C)C)C[S@@+]1[O-]` (stereo in doubt; (-)-6) [listing 2 of 2 here], for which the pKb in assay [6], in assay [8], in assay [10] and in assay [11] was below 5 throughout. Also, the Activity in assay [7] and in [9] was 0 throughout.

With `C[C@H]1O[C@@H]([C@@H]2CCCN2C)C[S@@+]1[O-]`, the Ki in assay [1], in assay [2], in assay [3], in assay [4] and in assay [5] was above 100 µM each time.

For the compound `C[C@H]1O[C@@H]([C@@H]2CCC[N+]2(C)C)C[S@+]1[O-]`, the Ki in assay [1] was above 100 µM; in assay [2], above 100 µM; in [3] it was 77.6 µM; in assay [4], above 100 µM; in [5], above 100 µM. In addition, the pKb in assay [6], in [8], in assay [10] and in [11] was below 5 in each case. The Activity in assay [7] and in assay [9] was 0 throughout.

On to `C[C@H]1O[C@@H]([C@@H]2CCCN2C)C[S@+]1[O-]`, for which the Ki in assay [1] was above 100 µM; in assay [2], above 100 µM; in assay [3], 87.1 µM; in assay [4], above 100 µM; in assay [5], above 100 µM. Moreover, the pKb in assay [6], in assay [8], in assay [10] and in assay [11] was below 5 each time. Further, the Activity in assay [7] and in assay [9] was 0 throughout.

In general, Ki refers to a measure of affinity in units of concentration, obtained from inhibition or displacement. Read a low Ki as higher affinity. The pKb is the Kb on a negative log10 scale, so that one unit is a factor of ten.
